pIC50: −log10 of the molar value. Activity calls are given as the source filed them. The rule behind the calls is not given here.
Tests used:
Rattus norvegicus [1] = species on record: Rattus norvegicus; experiment: Effect on TGFbeta1 receptor expression in TGFbeta1-stimulated Sprague-Dawley rat cardiac fibroblasts at 2.5 to 10 uM measured after 5 mins by Western blot analysis; type: functional
Rattus norvegicus [2] = experiment: Antifibrotic activity in abdominal aortic constriction Sprague-Dawley rat model of cardiac fibrosis assessed as systolic left ventricular posterior wall thickness at 5 mg/kg, ip administered once daily for 4 weeks measured post-last dose by echocardiography (reference value: 3.62 +/- 0.26 mm); type: functional
Rattus norvegicus [3] = experiment: Antifibrotic activity in abdominal aortic constriction Sprague-Dawley rat model of cardiac fibrosis assessed as reduction in Smad2 phosphorylation in heart at 5 mg/kg, ip administered once daily for 4 weeks measured post-last dose by immunohistochemical analysis; type: functional, organism-based
How it was run: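 AAC rats dosed ip daily for 4 weeks, n=8 per group. Phospho-Smad2/3 stained by immunohistochemistry on 4 µm paraffin heart sections. Stained area summed over 6 fields per rat for statistics.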

Rattus norvegicus [4] = species on record: Rattus norvegicus; experiment: Effect on TGFbeta2 receptor expression in TGFbeta1-stimulated Sprague-Dawley rat cardiac fibroblasts at 2.5 to 10 uM measured after 5 mins by Western blot analysis; type: functional
[5] = Effect on total Smad2 expression in TGFbeta1-stimulated Sprague-Dawley rat cardiac fibroblasts at 10 uM measured after 5 to 30 mins by Western blot analysis; type: ADME
Rattus norvegicus [6] = experiment: Antifibrotic activity in abdominal aortic constriction Sprague-Dawley rat model of cardiac fibrosis assessed as down regulation of alpha-SMA expression in heart at 5 mg/kg, ip administered once daily for 4 weeks measured post-last dose by Western blot analysis; type: functional, organism-based
How it was run: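 AAC rats dosed ip daily for 4 weeks, n=8 per group. Hearts homogenized in lysis buffer with protease and phosphatase inhibitors and spun at 12,000 rpm for 30 min at 4 °C. Nuclear and cytoplasmic fractions prepared with a kit. Protein measured by BCA; 30 µg run on 10% SDS-PAGE, transferred to PVDF and immunoblotted; bands quantified by densitometry.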

[7] = target: T1, TGF-beta receptor type-1 (Rattus norvegicus) (UniProt P80204); experiment: Inhibition of TGFbeta1 receptor in TGFbeta1-stimulated Sprague-Dawley rat cardiac fibroblasts assessed as reduction in fibronectin expression measured after 12 hrs by Western blot analysis
T1 sequence (whole entry): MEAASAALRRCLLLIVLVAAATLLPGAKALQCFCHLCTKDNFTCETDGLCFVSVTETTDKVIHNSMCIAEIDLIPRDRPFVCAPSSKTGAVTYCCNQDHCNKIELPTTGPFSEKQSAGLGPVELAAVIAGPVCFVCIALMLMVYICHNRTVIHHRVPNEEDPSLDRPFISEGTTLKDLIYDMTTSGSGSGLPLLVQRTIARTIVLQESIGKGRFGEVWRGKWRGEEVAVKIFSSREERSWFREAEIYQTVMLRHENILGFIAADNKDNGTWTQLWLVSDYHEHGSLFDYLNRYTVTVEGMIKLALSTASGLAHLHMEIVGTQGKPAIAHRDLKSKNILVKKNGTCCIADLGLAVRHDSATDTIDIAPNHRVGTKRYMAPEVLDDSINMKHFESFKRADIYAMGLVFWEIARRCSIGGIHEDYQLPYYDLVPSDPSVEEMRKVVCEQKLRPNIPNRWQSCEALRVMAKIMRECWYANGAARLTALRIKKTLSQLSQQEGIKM
How it was run: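 Primary rat cardiac fibroblasts (passages 2–4, 3×10^5 per well) treated with compound plus 10 ng/mL TGFβ1 for 12 h; tested at 2.5, 5 and 10 µM. Lysates run on 10% SDS-PAGE (30 µg protein), probed for FN, α-SMA and collagen I/III, and quantified by densitometry against GAPDH. N=3 independent experiments.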

[8] = target: T1, TGF-beta receptor type-1 (Rattus norvegicus); experiment: Inhibition of TGFbeta1 receptor in TGFbeta1-stimulated Sprague-Dawley rat cardiac fibroblasts assessed as reduction in Smad2 phosphorylation at 10 uM measured after 5 to 30 mins by Western blot analysis
TGF-beta receptor type-1 = target: T2, TGF-beta receptor type-1 (Homo sapiens, UniProt P36897); experiment: Inhibition of recombinant human N-terminal GST-tagged TGFbeta1 receptor (80 to end residues) expressed in baculovirus infected Sf9 insect cells using casein as substrate measured after 2 hrs by ADP-Glo assay
T2 sequence (P36897 whole entry): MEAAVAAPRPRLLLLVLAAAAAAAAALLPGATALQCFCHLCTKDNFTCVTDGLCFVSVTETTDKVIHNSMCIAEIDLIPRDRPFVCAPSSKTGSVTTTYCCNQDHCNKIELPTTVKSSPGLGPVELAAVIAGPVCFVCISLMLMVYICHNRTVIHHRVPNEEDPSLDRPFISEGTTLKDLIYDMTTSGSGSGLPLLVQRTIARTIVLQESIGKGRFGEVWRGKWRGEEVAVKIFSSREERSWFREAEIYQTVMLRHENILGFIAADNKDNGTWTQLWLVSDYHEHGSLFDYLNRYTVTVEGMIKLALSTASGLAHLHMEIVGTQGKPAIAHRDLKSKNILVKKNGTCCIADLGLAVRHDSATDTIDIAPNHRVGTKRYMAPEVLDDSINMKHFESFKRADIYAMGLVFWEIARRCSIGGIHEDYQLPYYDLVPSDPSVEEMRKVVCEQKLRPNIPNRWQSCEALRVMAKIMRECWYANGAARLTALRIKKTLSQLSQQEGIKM

Rattus norvegicus [9] = experiment: Antifibrotic activity in abdominal aortic constriction Sprague-Dawley rat model of cardiac fibrosis assessed as decrease in heart alpha-SMA level at 5 mg/kg, ip administered once daily for 4 weeks measured post-last dose by immunohistochemical analysis relative to control; type: functional; set-up: scale not given: the % may be the effect or the level left
How it was run: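 Male SD rats (200–250 g) with abdominal aortic constriction (suture tied over a 21-G probe above the renal arteries), under pentobarbital 30 mg/kg ip. Dosed ip daily for 4 weeks. Vehicle was saline with 0.5% DMSO and 5% Kolliphor HS 15. Groups: sham, AAC, AAC+nifedipine 10 mg/kg, n=8 each. Formalin-fixed paraffin sections 4 µm thick; FN and α-SMA by immunohistochemistry, collagen by Masson's trichrome; stained area measured.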

[10] = target: T1, TGF-beta receptor type-1 (Rattus norvegicus); experiment: Inhibition of TGFbeta1 receptor in TGFbeta1-stimulated Sprague-Dawley rat cardiac fibroblasts assessed as reduction in Smad3 nuclear translocation at 10 uM measured after 5 mins by DAPI staining-based laser confocal microscopic analysis
How it was run: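 Primary rat cardiac fibroblasts treated with 10 µM compound plus 10 ng/mL TGFβ1 for 5 min. Fixed in 4% PFA, permeabilized with 0.1% Triton X-100, blocked with goat serum. Stained with anti-Smad2 or anti-Smad3 overnight at 4 °C, then Alexa 594 secondary and DAPI nuclear stain. Imaged by confocal microscopy.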

[11] = target: T1, TGF-beta receptor type-1 (Rattus norvegicus); experiment: Inhibition of TGFbeta1 receptor in TGFbeta1-stimulated Sprague-Dawley rat cardiac fibroblasts assessed as reduction in fibronectin expression at 50 uM measured after 12 hrs by Western blot analysis
How it was run: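 Screen in primary rat cardiac fibroblasts: compounds at 50 µM or 10 µM given with 10 ng/mL TGFβ1 for 12 h. FN measured by Western blot with GAPDH loading control and densitometry. N=3 independent experiments.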

[12] = target: T1, TGF-beta receptor type-1 (Rattus norvegicus); experiment: Inhibition of TGFbeta1 receptor in TGFbeta1-stimulated Sprague-Dawley rat cardiac fibroblasts assessed as reduction in collagen 1 mRNA expression at 2.5 to 10 uM measured after 12 hrs by qRT-PCR analysis
How it was run: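 Primary rat cardiac fibroblasts (3×10^5 per well) treated with compound plus 10 ng/mL TGFβ1 for 12 h. Total RNA extracted and target transcripts measured by SYBR Green qRT-PCR, normalized to GAPDH.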

inhibition [7]: Dose-dependent effect | inhibition [8]: Active | pIC50 (TGF-beta receptor type-1): 7.83 | inhibition [10]: Active | fibronectin reduction (active/not active) [11]: Active | inhibition [12]: Active
Compound: C=C(C)[C@@H]1C/C=C(\C)C(=O)CCC2=C[C@@H]1OC2=O
Activity (Rattus norvegicus [1]): inactive | Activity (Rattus norvegicus [2]): 3.23 mm | Activity (Rattus norvegicus [3]): Active | Activity (Rattus norvegicus [4]): inactive | Activity [5]: Non-Toxic | Activity (Rattus norvegicus [6]): Active | Activity (Rattus norvegicus [9]): 88.8%

— ChEMBL document CHEMBL4373718, “Germacrane Sesquiterpenoids as a New Type of Anticardiac Fibrosis Agent Targeting Transforming Growth Factor β Type I Receptor” (J Med Chem, 2019)
